Experimental data: ChEMBL document CHEMBL5344415, “Synthesis and Characterization of Phenylalanine Amides Active against Mycobacterium abscessus and Other Mycobacteria” (J Med Chem, 2023)
Values after ≈ are worked out from the molar mass of the structure shown. Active and inactive are the calls of the source. The calls are words filed in the database; no cut-off is given here.

Columns and labels:
MCF7 = test: Cytotoxicity against human MCF7 cells assessed as reduction in cell viability incubated for 72 hrs by SRB assay; assay type: toxicity, cell-based
[1] = system: Mycobacteroides abscessus; test: Antibacterial activity against Mycobacterium abscessus Bamboo harboring inactive clarithromycin-sensitive erm41 C28 sequevar assessed as bacterial growth inhibition incubated for 3 days in 7H9 medium by optical density based method; assay type: functional; settings: 72 h, time 3 day
[2] = system: Mycobacteroides abscessus; test: Antibacterial activity against Mycobacterium abscessus ATCC 19977 expressing tomato RFP infected in human THP-1 cells assessed as bacterial growth inhibition incubated for 4 days in RPMI medium by RFP fluorescence based assay; assay type: functional; settings: ATCC 19977, 96 h, time 4 day
How it was run: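 RFP M. abscessus washed, moved into RPMI, filtered through 5 µm and opsonised with 10 % human serum for 30 min. THP-1 cells infected at MOI 5:1 with PMA 40 ng/mL for 4 h at 37 °C, then washed. Infected cells (1x10⁵/well) given a ten-point twofold series. Incubated 4 days at 37 °C, 5 % CO₂. Cells PFA-fixed and DAPI-stained. RFP quantified by imaging. Controls were DMSO and 1.5 µM bedaquiline. Duplicate.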

HeLa = test: Cytotoxicity against human HeLa cells assessed as reduction in cell viability incubated for 72 hrs by SRB assay; assay type: toxicity, cell-based
[3] = system: Mycobacteroides abscessus; test: Antibacterial activity against Mycobacterium abscessus ATCC 19977 expressing tomato RFP assessed as bacterial growth inhibition incubated for 3 days in MHII medium by RFP fluorescence based broth microdilution method; assay type: functional; settings: ATCC 19977, 72 h, time 3 day
How it was run: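 Broth microdilution in MHII broth with 0.05 % Tween 80, against the RFP-expressing strain. Twofold nine-point dilution series. Inoculum 5 x 10⁵ cells/mL from a mid-log preculture. Incubated 3 days at 37 °C. Read-out by RFP fluorescence (ex 544/em 590 nm). Controls were 1 % DMSO and 100 μM amikacin. MIC₉₀ from duplicates, averaged.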

[4] = system: Mycobacterium intracellulare; test: Antibacterial activity against Mycobacterium intracellulare ATCC 35761 expressing tomato RFP assessed as bacterial growth inhibition incubated for 5 days in 7H9 medium by RFP fluorescence based broth microdilution method; assay type: functional; settings: ATCC 35761, 120 h, time 5 day
How it was run: (§1)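 Broth microdilution in 7H9 with 10 % ADS and 0.05 % Tween 80. Twofold nine-point dilution series. Inoculum 5 x 10⁵ cells/mL taken from a mid-log preculture. Incubation at 37 °C, 3 days for M. smegmatis and M. abscessus, 5 days for M. intracellulare. Read-out by RFP fluorescence (ex 544/em 590 nm). Controls were 1 % DMSO and 100 μM amikacin. MIC₉₀ from duplicates, averaged.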

[5] = Stability in mouse plasma at 1 uM measured over 120 mins by HPLC-MS/MS analysis; assay type: ADME, cell-free; settings: 2 h
[6] = system: Mycobacterium tuberculosis; test: Antibacterial activity against Mycobacterium tuberculosis H37Rv ATCC 27294 assessed as bacterial growth inhibition incubated for 7 days in 7H9 medium by optical density based microplate reader analysis; assay type: functional; settings: H37Rv ATCC 27294, 168 h, time 7 day
How it was run: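 Compounds serially diluted in flat-bottom 96-well plates. Mid-log culture mixed in to a final OD₆₀₀ of 0.05. Sealed plates incubated in humidified boxes at 37 °C for 7 days with shaking at 80 rpm. Turbidity read at 600 nm. MIC₉₀ taken from dose–response curves. Two biological replicates, averaged.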

[7] = Stability in human plasma at 1 uM measured over 120 mins by HPLC-MS/MS analysis; assay type: ADME, cell-free; settings: 2 h
[8] = Cytotoxicity against mouse NIH3T3 cells assessed as reduction in cell viability incubated for 72 hrs by SRB assay; assay type: toxicity, cell-based; settings: mouse, NIH3T3 cells
A-375 = test: Cytotoxicity against human A-375 cells assessed as reduction in cell viability incubated for 72 hrs by SRB assay; assay type: toxicity, cell-based
HT-29 = test: Cytotoxicity against human HT-29 cells assessed as reduction in cell viability incubated for 72 hrs by SRB assay; assay type: toxicity, cell-based
A2780 = test: Cytotoxicity against human A2780 cells assessed as reduction in cell viability incubated for 72 hrs by SRB assay; assay type: toxicity, cell-based
[9] = system: Mycolicibacterium smegmatis; test: Antibacterial activity against Mycobacterium smegmatis mc2 155 expressing tomato RFP assessed as bacterial growth inhibition incubated for 3 days in 7H9 medium by RFP fluorescence based broth microdilution method; assay type: functional; settings: mc2 155, 72 h, time 3 day; how it was run: as §1
[10] = system: Mycobacteroides abscessus; test: Bactericidal activity against Mycobacterium abscessus ATCC 19977 assessed as reduction in viable bacteria at 6.25 uM incubated for 4 days by microplate dilution assay relative to control; assay type: functional; settings: time 4 day
[11] = Metabolic stability in pooled human liver microsomes assessed as half life at 2 uM measured over 40 mins in presence of NADPH-cofactor system by HPLC-MS/MS analysis; assay type: ADME, Microsome
How it was run: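 Pooled mixed-gender human liver microsomes at 0.42 mg protein/mL in 100 mM phosphate pH 7.4 with MgCl₂ and an NADPH-regenerating system. Test compound 2 μM, 1.6 % solvent, at 37 °C. Five time points over 40 min, stopped with acetonitrile, analysed by HPLC-MS/MS. t1/2 from the slope of ln(AUC) versus time. Controls lacked NADPH. Duplicates.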

[12] = system: Mycobacteroides abscessus; test: Antibacterial activity against MMV688845-resistant Mycobacterium abscessus Bamboo 845R-2.1 harboring rpoB/beta subunit P473L mutation assessed as bacterial growth inhibition incubated for 3 days by optical density based analysis; assay type: functional; settings: Bamboo 845R-2.1, 72 h, time 3 day
How it was run: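 Tenfold-point twofold dilution series in 7H9, final DMSO 1 %. Final ranges typically 50–0.098 or 6.25–0.012 μM. Mid-log culture added to an initial OD₆₀₀ of 0.05 (5*10⁶ CFU/mL). Incubated 3 days at 37 °C with shaking at 110 rpm. Growth taken as OD₆₀₀ on day 3 minus day 0, as % of drug-free wells. MIC₉₀ read visually from the curves. Clarithromycin as control. Two biological replicates, averaged.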

[13] = system: Mycobacteroides abscessus; test: Bactericidal activity against Mycobacterium abscessus ATCC 19977 assessed as reduction in viable bacteria at 3.13 uM incubated for 4 days by microplate dilution assay relative to control; assay type: functional; settings: time 4 day
How it was run: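 After 4 days in the microplate dilution assay, 10 µl samples (undiluted or 1:100) were plated on 7H10 with glycerol, ADS and 400 µg/mL hygromycin. Colonies counted after 4 days at 37 °C. Done in triplicate. CFU/mL compared with the inoculum counted before incubation.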

[14] = Kinetic solubility of compound in PBS at 0.78 to 500 uM measured immediately by nephelometric method; assay type: physicochemical; settings: buffer, dose 0.78-500 µM
How it was run: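 DMSO stocks prediluted in DMSO, then diluted 1:50 into PBS (2 % DMSO final) and read immediately by nephelometry at 0.78–500 μM; blank-corrected data fitted by segmental regression; quadruplicates from one stock.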

[15] = system: Mycobacteroides abscessus; test: Antibacterial activity against Mycobacterium abscessus ATCC 19977 expressing tomato RFP assessed as bacterial growth inhibition incubated for 3 days in 7H9 medium by RFP fluorescence based broth microdilution method; assay type: functional; settings: ATCC 19977, 72 h, time 3 day; how it was run: as §1
[16] = system: Mycobacterium tuberculosis; test: Antibacterial activity against Mycobacterium tuberculosis; assay type: functional
[17] = system: Mycobacteroides abscessus; test: Bactericidal activity against Mycobacterium abscessus ATCC 19977 assessed as reduction in viable bacteria at 6.25 to 12.5 uM incubated for 4 days by microplate dilution assay; assay type: functional, organism-based; settings: dose 6.25-12.5 µM, time 4.0 day
[18] = system: Mycobacteroides abscessus; test: Bactericidal activity against Mycobacterium abscessus ATCC 19977 assessed as reduction in viable bacteria incubated for 4 days by microplate dilution assay; assay type: functional; settings: time 4 day
[19] = system: Mycobacteroides abscessus; test: Antibacterial activity against Mycobacterium abscessus; assay type: functional

Row | Compound | EC50 (MCF7) | MIC50 [1] | MIC90 [1] | MIC50 [2] | MIC90 [2] | EC50 (HeLa) | MIC90 [3] | MIC90 [4] | Stability [5] | MIC90 [6] | Stability [7] | EC50 at 72 h [8] | EC50 (A-375) | EC50 (HT-29) | EC50 (A2780) | MIC90 [9] | t1/2 [11] | MIC90 [12] | Kinetic_solubility [14] | MIC90 [15] | other results
1 | O=C(N[C@H](Cc1ccccc1)C(=O)Nc1ccccc1N1CCS(=O)(=O)CC1)c1ccccc1F | > 30 µM | 0.23 µM (≈ 0.114 µg/mL) | 4.3 µM (≈ 2.13 µg/mL) | 0.39 µM (≈ 0.193 µg/mL) | 6.25 µM (≈ 3.1 µg/mL) | > 30 µM | 1.56 µM (≈ 0.773 µg/mL) | 0.05 µM (≈ 0.0248 µg/mL) | Stable | 0.2 µM (≈ 0.0991 µg/mL) | Stable | > 30 µM | > 30 µM | > 30 µM | > 30 µM | 0.78 µM (≈ 0.387 µg/mL) | 1.5 min | 42 µM (≈ 20.8 µg/mL) | 64 µM | 0.78 µM (≈ 0.387 µg/mL) | Activity [10]: 99%; Activity [13]: 95%
2 | O=C(N[C@H](Cc1ccccc1)C(=O)Nc1ccccc1N1CCOCC1)c1cccs1 | > 30 µM | 1.7 µM (≈ 0.74 µg/mL) | 4.4 µM (≈ 1.92 µg/mL) | 1.56 µM (≈ 0.679 µg/mL) | 12.5 µM (≈ 5.44 µg/mL) | > 30 µM | 12.5 µM (≈ 5.44 µg/mL) | 0.78 µM (≈ 0.34 µg/mL) | Unstable | 0.78 µM (≈ 0.34 µg/mL) | Stable | > 30 µM | > 30 µM | > 30 µM | > 30 µM | 0.78 µM (≈ 0.34 µg/mL) | 1.7 min | > 100 µM | 82 µM | 6.25 µM (≈ 2.72 µg/mL) | MIC90 [16]: 1.2 µM (≈ 0.523 µg/mL); Activity [17]: inactive; MBC99 [18]: 50 µM (≈ 21.8 µg/mL); MIC90 [19]: 7 µM (≈ 3.05 µg/mL)
